Source: ChEMBL document CHEMBL5346889, “Discovery of 4-oxo-N-phenyl-1,4-dihydroquinoline-3-carboxamide derivatives as novel anti-inflammatory agents for the treatment of acute lung injury and sepsis” (Eur J Med Chem, 2023)
Activity calls are given as the source filed them. The calls are words filed in the database; no cut-off is given here.

Experiments:
J774.A1 [1] = experiment: Antiinflammatory activity in LPS-induced mouse J774.A1 cells assessed as inhibition of LPS-induced IL-6 release at 10 uM preincubated for 30 mins followed by LPS stimulation for 24 hrs by ELISA method; type: functional; conditions: time 24.5 hrs
Outline: (§1)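 J774A.1 macrophages pretreated 30 min at 10 μM, then challenged with LPS 0.5 μg/mL for 24 h at 37 °C, 5% CO2. Medium IL-6 and TNF-α measured by ELISA, normalized to total lysate protein.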

J774.A1 [2] = experiment: Antiinflammatory activity in LPS-induced mouse J774.A1 cells assessed as inhibition of LPS-induced TNF-alpha release at 10 uM preincubated for 30 mins followed by LPS stimulation for 24 hrs by ELISA method; type: functional; conditions: time 24.5 hrs; outline: as §1
J774.A1 [3] = experiment: Antiinflammatory activity in LPS-induced mouse J774.A1 cells assessed as inhibition of LPS-induced TNF-alpha release preincubated for 30 mins followed by LPS stimulation for 24 hrs by ELISA method; type: functional, cell-based
Outline: (§2)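 Dose-response in J774A.1 cells: 30 min pretreatment at 10, 5, 2.5 or 1.25 μM, then LPS 0.5 μg/mL for 24 h. IL-6 and TNF-α by ELISA, normalized to lysate protein; IC50 from the dose-response; 3 independent experiments, mean ± SEM.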

J774.A1 [4] = experiment: Antiinflammatory activity in LPS-induced mouse J774.A1 cells assessed as inhibition of LPS-induced IL-6 release preincubated for 30 mins followed by LPS stimulation for 24 hrs by ELISA method; type: functional, cell-based; outline: as §2
J774.A1 [5] = experiment: Cytotoxicity against mouse J774.A1 cells assessed as reduction in cell viability at 10 uM incubated for 24 hrs by MTT assay; type: functional, cell-based
Outline: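 J774A.1 macrophages exposed to 10 μM for 24 h; MTT at 5 mg/mL added for 4 h; absorbance read at 490 nm; viability expressed as percent of DMSO control.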

Mus musculus [6] = experiment: Antiinflammatory activity in LPS-induced C57/BL6 mouse acute lung injury model assessed as decrease in TNF-alpha expression level at 20 mg/kg via oral gavage preincubated for 30 mins followed by LPS stimulation for 6 hrs by RT-qPCR method; type: functional, organism-based; conditions: time 6.5 hrs
Outline: (§3)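 Male C57BL/6 mice, six weeks old, n = 8 per group. Dosed 20 mg/kg orally 30 min before intratracheal LPS 5 mg/kg; dexamethasone 20 mg/kg as comparator. Lung tissue collected 6 h after LPS. RNA extracted with TRIzol; IL-6 and TNF-α transcripts by RT-qPCR, normalized to β-actin; n = 5 mice per group, mean ± SEM.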

Mus musculus [7] = experiment: Protection against LPS-induced C57/BL6 mouse acute lung injury model assessed as reduction in lung wet/dry ratio at 20 mg/kg via oral gavage preincubated for 30 mins followed by LPS stimulation for 6 hrs; type: functional, organism-based; conditions: time 6.5 hrs
Outline: (§4)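 Mice dosed 20 mg/kg by gavage (dexamethasone 20 mg/kg comparator), intratracheal LPS 5 mg/kg 30 min later, killed at 6 h. Right upper lobe fixed in paraformaldehyde, H&E; lung wet/dry ratio; BALF protein, total cells and neutrophils counted; n = 5 mice per group, mean ± SEM.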

Mus musculus [8] = experiment: Antiinflammatory activity in LPS-induced C57/BL6 mouse acute lung injury model assessed as decrease in IL-6 expression level at 20 mg/kg via oral gavage preincubated for 30 mins followed by LPS stimulation for 6 hrs by RT-qPCR method; type: functional, organism-based; conditions: time 6.5 hrs; outline: as §3
Mus musculus [9] = experiment: Protection against LPS-induced C57/BL6 mouse acute lung injury model assessed as reduction in number of total cells in BALF at 20 mg/kg via oral gavage preincubated for 30 mins followed by LPS stimulation for 6 hrs; type: functional, organism-based; conditions: time 6.5 hrs; outline: as §4
Mus musculus [10] = experiment: Antiinflammatory activity in LPS-induced C57/BL6 mouse acute lung injury model assessed as decrease in TNF-alpha level in BALF at 20 mg/kg via oral gavage preincubated for 30 mins followed by LPS stimulation for 6 hrs by ELISA; conditions: time 6.5 hrs
Mus musculus [11] = experiment: Protection against LPS-induced C57/BL6 mouse acute lung injury model assessed as reduction in protein concentration in BALF at 20 mg/kg via oral gavage preincubated for 30 mins followed by LPS stimulation for 6 hrs; type: functional, organism-based; conditions: time 6.5 hrs; outline: as §4
Mus musculus [12] = experiment: Protection against LPS-induced C57/BL6 mouse acute lung injury model assessed as improvement in alveolar wall thickening at 20 mg/kg via oral gavage preincubated for 30 mins followed by LPS stimulation for 6 hrs; type: functional, organism-based; conditions: time 6.5 hrs; outline: as §4
Mus musculus [13] = experiment: Protection against LPS-induced C57/BL6 mouse acute lung injury model assessed as reduction in number of neutrophils in BALF at 20 mg/kg via oral gavage preincubated for 30 mins followed by LPS stimulation for 6 hrs; type: functional, organism-based; conditions: time 6.5 hrs; outline: as §4
Mus musculus [14] = experiment: Antiinflammatory activity in LPS-induced C57/BL6 mouse acute lung injury model assessed as decrease in TNF-alpha level in serum at 20 mg/kg via oral gavage preincubated for 30 mins followed by LPS stimulation for 6 hrs by ELISA; conditions: time 6.5 hrs
Mus musculus [15] = experiment: Antiinflammatory activity in LPS-induced C57/BL6 mouse acute lung injury model assessed as reduction in macrophage infiltration at 20 mg/kg via oral gavage preincubated for 30 mins followed by LPS stimulation for 6 hrs by immunohistochemical staining based analysis; type: functional, organism-based; conditions: time 6.5 hrs
Outline: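 Same ALI model: 20 mg/kg oral, intratracheal LPS 5 mg/kg 30 min later, lungs at 6 h. Paraffin sections given citrate (pH 6.5) antigen retrieval, 3% H2O2 and 5% BSA block, anti-F4/80 12 h at 4 °C, HRP secondary, DAB and hematoxylin; F4/80 positivity quantified; n = 5 per group.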

Mus musculus [16] = experiment: Antiinflammatory activity in LPS-induced C57/BL6 mouse acute lung injury model assessed as decrease in IL-6 level in serum at 20 mg/kg via oral gavage preincubated for 30 mins followed by LPS stimulation for 6 hrs by ELISA; conditions: time 6.5 hrs
Mus musculus [17] = experiment: Antiinflammatory activity in LPS-induced C57/BL6 mouse acute lung injury model assessed as decrease in IL-6 level in BALF at 20 mg/kg via oral gavage preincubated for 30 mins followed by LPS stimulation for 6 hrs by ELISA; conditions: time 6.5 hrs
Mus musculus [18] = experiment: Protection against LPS-induced C57/BL6 mouse acute lung injury model assessed as improvement in structural distruption of lung tissue at 20 mg/kg via oral gavage preincubated for 30 mins followed by LPS stimulation for 6 hrs; type: functional, organism-based; conditions: time 6.5 hrs; outline: as §4

| SMILES | inhibition at 10 µM (J774.A1 [1]) [%] | inhibition at 10 µM (J774.A1 [2]) [%] | inhibition (J774.A1 [2]) | other results |
| --- | --- | --- | --- | --- |
| COc1cc2nccc(Oc3ccc(NC(=O)c4cn(-c5ccc(F)c(Cl)c5)c5ccccc5c4=O)cc3)c2cc1OC | 62.2 | 67.7 |  |  |
| COc1cc2ncnc(Oc3cccc(NC(=O)c4cn(-c5ccc(F)cc5)c5ccccc5c4=O)c3)c2cc1OC | 45.4 |  | inactive |  |
| COc1cc2ncnc(Oc3cccc(NC(=O)c4cn(-c5ccc(OC(F)(F)F)cc5)c5ccccc5c4=O)c3)c2cc1OC | 10.4 | 7.66 |  |  |
| COc1cc2nccc(Oc3ccc(NC(=O)c4cn(-c5ccc(Br)cc5)c5ccccc5c4=O)cc3)c2cc1OC | 41.7 | 71.7 |  |  |
| COc1cc2ncnc(Oc3cccc(NC(=O)c4cn(-c5ccc(F)c(Cl)c5)c5ccccc5c4=O)c3)c2cc1OC | 33.9 | 36 |  |  |
| COc1cc2nccc(Oc3cccc(NC(=O)c4cn(-c5ccc(Cl)cc5)c5ccccc5c4=O)c3)c2cc1OC | 60.2 |  | inactive |  |
| COc1cc2ncnc(Oc3ccc(NC(=O)c4cn(-c5ccc(F)c(Cl)c5)c5ccccc5c4=O)cc3)c2cc1OC | 39.6 | 48 |  |  |
| COc1cc2ncnc(Oc3cccc(NC(=O)c4cn(-c5ccc(Cl)cc5)c5ccccc5c4=O)c3)c2cc1OC | 32.3 |  | inactive |  |
| COc1cc2ncnc(Oc3ccc(NC(=O)c4cn(-c5ccc(Br)cc5F)c5ccccc5c4=O)cc3)c2cc1OC | 13.3 |  | inactive |  |
| COc1cc2nccc(Oc3cccc(NC(=O)c4cn(-c5ccc(OC(F)(F)F)cc5)c5ccccc5c4=O)c3)c2cc1OC | 66.4 | 33.3 |  |  |
| COc1cc2ncnc(Oc3ccc(NC(=O)c4cn(-c5ccc(Cl)cc5)c5ccccc5c4=O)cc3)c2cc1OC | 30.5 |  | inactive |  |
| COc1cc2nccc(Oc3cccc(NC(=O)c4cn(-c5ccc(Br)cc5F)c5ccccc5c4=O)c3)c2cc1OC | 52.9 |  | inactive |  |
| COc1cc2ncnc(Oc3ccc(NC(=O)c4cn(-c5ccccc5)c5ccccc5c4=O)cc3)c2cc1OC | 38.1 | 30.5 |  |  |
| COc1cc2nccc(Oc3ccc(NC(=O)c4cn(-c5ccc(Cl)cc5)c5ccccc5c4=O)cc3)c2cc1OC | 32 | 63.5 |  |  |
| COc1cc2ncnc(Oc3ccc(NC(=O)c4cn(-c5ccc(F)cc5)c5ccccc5c4=O)cc3)c2cc1OC | 57 | 48 |  |  |
| COc1cc2nccc(Oc3cccc(NC(=O)c4cn(-c5ccccc5)c5ccccc5c4=O)c3)c2cc1OC | 44.8 |  | inactive |  |
| COc1cc2ncnc(Oc3ccc(NC(=O)c4cn(-c5ccc(Br)cc5)c5ccccc5c4=O)cc3)c2cc1OC |  | 22.4 |  | inhibition (J774.A1 [1]): inactive |
| COc1cc2nccc(Oc3ccc(NC(=O)c4cn(-c5ccc(F)cc5)c5ccccc5c4=O)cc3)c2cc1OC | 77.4 | 83.1 |  | IC50 (J774.A1 [3]): 3460 nM; inhibition (J774.A1 [3]; dose 1.25-10 µM, time 24.5 hrs): Dose-Dependent Effect; IC50 (J774.A1 [4]): 2330 nM; inhibition (J774.A1 [4]; dose 1.25-10 µM, time 24.5 hrs): Dose-Dependent Effect; Activity (J774.A1 [5]): inactive |
| COc1cc2nccc(Oc3ccc(NC(=O)c4cn(-c5ccc(OC(F)(F)F)cc5)c5ccccc5c4=O)cc3)c2cc1OC | 50.5 | 67.6 |  |  |
| COc1cc2ncnc(Oc3ccc(NC(=O)c4cn(-c5ccc(OC(F)(F)F)cc5)c5ccccc5c4=O)cc3)c2cc1OC | 35.9 | 54.9 |  |  |
| COc1cc2nccc(Oc3ccc(NC(=O)c4cn(-c5ccc(Br)cc5F)c5ccccc5c4=O)cc3)c2cc1OC | 26.7 |  | inactive |  |
| COc1cc2ncnc(Oc3cccc(NC(=O)c4cn(-c5ccc(Br)cc5)c5ccccc5c4=O)c3)c2cc1OC | 20.4 |  | inactive |  |
| COc1cc2ncnc(Oc3cccc(NC(=O)c4cn(-c5ccc(Br)cc5F)c5ccccc5c4=O)c3)c2cc1OC |  |  | inactive | inhibition (J774.A1 [1]): inactive |
| COc1cc2nccc(Oc3cccc(NC(=O)c4cn(-c5ccc(Br)cc5)c5ccccc5c4=O)c3)c2cc1OC | 37.1 |  | inactive |  |
| COc1cc2ncnc(Oc3cccc(NC(=O)c4cn(-c5ccccc5)c5ccccc5c4=O)c3)c2cc1OC | 42.4 |  | inactive |  |
| C[C@@H]1C[C@H]2[C@@H]3CCC4=CC(=O)C=C[C@]4(C)[C@@]3(F)[C@@H](O)C[C@]2(C)[C@@]1(O)C(=O)CO |  |  |  | Activity (Mus musculus [6]): Active; Activity (Mus musculus [7]): Active; Activity (Mus musculus [8]): Active; Activity (Mus musculus [9]): Active; Activity (Mus musculus [10]): Active; Activity (Mus musculus [11]): Active; Activity (Mus musculus [12]): Active; Activity (Mus musculus [13]): Active; Activity (Mus musculus [14]): Active; Activity (Mus musculus [15]): Active; Activity (Mus musculus [16]): Active; Activity (Mus musculus [17]): Active; Activity (Mus musculus [18]): Active |
| COc1cc2nccc(Oc3cccc(NC(=O)c4cn(-c5ccc(F)cc5)c5ccccc5c4=O)c3)c2cc1OC | 51.3 |  | inactive |  |
| COc1cc2nccc(Oc3cccc(NC(=O)c4cn(-c5ccc(F)c(Cl)c5)c5ccccc5c4=O)c3)c2cc1OC | 49.7 | 32.6 |  |  |
